Measurements reported in article PMC9170026 (Proceedings of the National Academy of Sciences of the …, 2022).
Read-outs that look alike come from different tables or passages of the source.

What was measured:
[1] = tested on: TNF-α–induced IKKβ-mediated NF-κB activation; experiment: Dual luciferase assay-based screen of quinoxaline analogs; assay type: cell-based; conditions: relative to parent analog / 13-197
In short: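 Dual-luciferase NF-κB reporter screen of quinoxaline analogs against TNF-α–stimulated, IKKβ-mediated NF-κB activation. Two reference compounds, the parent quinoxaline and an allosteric IKKβ inhibitor, served as controls marking the ends of the activity range. n = 4, reported as average ± SEM. P values from a two-tailed Student's t test.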

[2] = Metabolic stability in human liver S9 fraction; assay type: in vitro ADME
NF-κB pathway proteins = experiment: Western blot of NF-κB pathway proteins in MiaPaCa2 cells, 6 h; assay type: cell-based, human; conditions: MiaPaCa2, 6h, dose-response
IKKβ [3] = biological target: T1, IKKβ (Homo sapiens, UniProt O14920); experiment: 10-point dose-response IKKβ kinase activity assay; assay type: biochemical
T1 sequence (O14920 1-756): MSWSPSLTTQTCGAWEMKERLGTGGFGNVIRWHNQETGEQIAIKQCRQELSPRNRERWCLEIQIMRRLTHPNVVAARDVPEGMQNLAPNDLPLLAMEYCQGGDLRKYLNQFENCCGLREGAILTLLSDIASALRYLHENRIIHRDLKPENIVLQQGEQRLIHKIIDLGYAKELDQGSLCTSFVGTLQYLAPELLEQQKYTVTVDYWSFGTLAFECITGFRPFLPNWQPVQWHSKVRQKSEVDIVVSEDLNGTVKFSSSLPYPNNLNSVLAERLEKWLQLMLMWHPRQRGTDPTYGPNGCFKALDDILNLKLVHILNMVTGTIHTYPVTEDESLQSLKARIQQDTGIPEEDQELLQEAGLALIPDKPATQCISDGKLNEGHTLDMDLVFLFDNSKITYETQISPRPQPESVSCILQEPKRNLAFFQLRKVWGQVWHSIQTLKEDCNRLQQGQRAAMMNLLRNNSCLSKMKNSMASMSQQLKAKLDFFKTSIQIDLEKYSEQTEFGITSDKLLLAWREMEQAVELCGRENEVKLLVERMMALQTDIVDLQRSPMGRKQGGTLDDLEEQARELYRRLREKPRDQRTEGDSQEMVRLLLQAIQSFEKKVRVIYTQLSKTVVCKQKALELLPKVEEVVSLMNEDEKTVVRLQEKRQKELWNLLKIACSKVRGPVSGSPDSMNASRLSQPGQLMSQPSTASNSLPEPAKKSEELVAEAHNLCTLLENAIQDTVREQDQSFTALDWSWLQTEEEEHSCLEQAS

[4] = Oral and intravenous dose pharmacokinetic studies in mice; conditions: mouse, in vivo
p-IKKβ = p-IKKβ levels in MiaPaCa2 cells; assay type: cell-based; conditions: Homo sapiens, MIA PaCa-2, read-out: IC50 for reduction of p-IKKβ levels
MAP3K1-WT–induced p-IKKβ = experiment: Western blot of MAP3K1-WT transfected HeLa cells; assay type: cell-based
IKKβ [5] = biological target: T1, IKKβ; experiment: KinomeSCAN binding to IKKβ
[6] = tested on: TNF-α–induced MAP3K1-IKKβ–mediated NF-κB activity; experiment: HeLa luciferase reporter under NF-κB response element; assay type: cell-based
[7] = tested on: 328 kinase-associated peptides that correspond to 254 kinases; experiment: KiNativ kinome profiling dose-response in PANC1 lysate; assay type: binding; conditions: PANC1 cell lysates, 1.25-10 μM
In short: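 KiNativ kinome profiling done as a dose-response in PANC1 cells. Test compound was used at 1.25, 2.5, 5, 7.5 and 10 μM. Each kinase inhibited was recorded at each concentration.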

[8] = tested on: T3M4 orthotopic pancreatic tumors; experiment: T3M4 orthotopic xenograft model; assay type: in vivo, athymic nude mice; conditions: 40 mg/kg, by mouth
[9] = tested on: TNF-α–induced MAP3K1-IKKβ–mediated NF-κB activation; assay type: cell-based; conditions: MAP3K1-WT transfected HeLa, TNF-α 20 ng/mL, 6 h
MAP3K12 = conditions: cited from earlier work

For `Cn1cc(-c2cnc3ccc(NC(=O)Nc4ccc(Br)cc4)cc3n2)cn1` [analog 5], the “inhibition of TNF-α–induced IKKβ-mediated NF-κB activity (SAR screen)” value (“inhibition … (SAR screen)” for short) [1] was “improved activity”.
With `Cn1cc(-c2cnc3ccc(NC(=O)Nc4ccccc4Br)cc3n2)cn1` [analog 13] the “inhibition … (SAR screen)” value [1] was “reduced the activity”.
In the case of `Cn1cc(-c2cnc3ccc(NC(=O)Nc4cccc(Br)c4)cc3n2)cn1` [compound 12], the “improvement of t1/2 (stability) over 13-197” value [2] is reported as “four-fold better”, the “inhibition … (SAR screen)” value [1] is reported as “further improved the activity” and the Bcl-xL levels (NF-κB pathway proteins) is reported as “no change in Bcl-xL”. The IκBα phosphorylation (NF-κB pathway proteins) was “inhibited IκBα phosphorylation in a dose-dependent manner” and the Mcl-1 levels (NF-κB pathway proteins) was “robust reduction in Mcl-1 levels”.
With `Cn1cc(-c2cnc3ccc(NC(=O)Nc4ccc(F)c(Br)c4)cc3n2)cn1` [39-100] the “in vitro IKKβ enzymatic inhibition” value (IKKβ [3]) was “inactive”, the “improvement in oral bioavailability over 13-197” value [4] was about 12 fold and the IC50 (p-IKKβ) was 2300 ± 200 nM. For the same compound, the “MAP3K1-WT–induced p-IKKβ” value (MAP3K1-WT–induced p-IKKβ) was “inhibited”, the “in vitro IKKβ binding” value (IKKβ [5]) was “did not bind” and the “in vitro IKKβ binding” value (IKKβ [5]; listed as IKAM-1) was “inactive”. The “improvement of t1/2 (stability) over 13-197” value [2] was about 8 fold, the major metabolites ([2]; 2h post-incubation) was “demethylated, glucuronidated, and sulfated products” and the “inhibition of TNF-α–induced NF-κB reporter activity” value [6] was “selectively inhibited”. The kinome selectivity [7] was “selectively inhibits MAP3K1”, the “Ki67 and CD31+ tumor cells vs vehicle” value [8] was “reduced Ki67 and CD31^+ tumor cells” and the “p-IKKβ expression in tumors (IHC) vs vehicle” value [8] was “reduced expression of p-IKKβ”. The “inhibition of TNF-α–induced MAP3K1-IKKβ–mediated NF-κB activation” value [9] was “inhibited”, the Bcl-xL levels (NF-κB pathway proteins) was “no change in Bcl-xL” and the IκBα phosphorylation (NF-κB pathway proteins) was “inhibited IκBα phosphorylation in a dose-dependent manner”.
In the case of `CC(C)n1nc(-c2cnc(N)c(OC(F)(F)F)c2)cc1C1[C@H]2CN(C3COC3)C[C@@H]12` (some centres unmarked) [DLK-In-1], the Ki (MAP3K12) is listed as 3 nM.
